18 molecules from ChEMBL document CHEMBL1777744, “Synthesis and anti-tumor activity of novel ethyl 3-aryl-4-oxo-3,3a,4,6-tetrahydro-1H-furo[3,4-c]pyran-3a-carboxylates” (Bioorg Med Chem Lett, 2011) can be followed below.

As usually defined, the IC50 is the concentration needed to halve the response being measured. High values mean weaker potency in that assay, low ones greater potency in that assay.

Common to all, as to format: functional, cell-based
Experiment [1] concerns HeLa. Briefly: Cytotoxicity against human HeLa cells by MTT assay. An outline of the steps: (§1)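 Colorimetric MTT assay, run as quintuplicate dose-response tests. Cytotoxic effect was plotted against log10 of drug concentration for each cell line. IC50 is the concentration that reduced the optical density of treated cells by 50% relative to untreated cells. 5-fluorouracil served as control.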
A general note: Formazan colour is commonly taken as a measure of viable cells.

A short description of experiment [2]: Cytotoxicity against human QGY cells by MTT assay. In short, it runs like this:
as §1

Experiment [3] deals with A549. In words: Cytotoxicity against human A549 cells by MTT assay. An outline of the steps: as §1

Take `CCOC(=O)C12C(=O)OCC=C1COC2c1ccc(N(C)C)cc1` (centres undefined): the IC50 in experiment [1] is 23.4 µM; in experiment [2], more than 1000 µM; in experiment [3] it was 89.6 µM.

Regarding `CCOC(=O)C12C(=O)OCC=C1COC2c1ccc(Cl)cc1` (centres undefined), the IC50 in experiment [1] was 118 µM; in experiment [2], more than 1000 µM; in experiment [3], more than 1000 µM.

On to `CCOC(=O)C12C(=O)OCC=C1COC2c1ccc(Br)cc1` (centres undefined), for which the IC50 in experiment [1] was 48.7 µM; in experiment [2] it was more than 1000 µM; in experiment [3], more than 1000 µM.

As for `CCOC(=O)C12C(=O)OCC=C1COC2c1ccccc1` (centres undefined), the IC50 was 12.8 µM in experiment [1], more than 1000 µM in experiment [2] and more than 1000 µM in experiment [3].

For `CCOC(=O)C12C(=O)OCC=C1COC2c1cc(OC)c(OC)c(OC)c1` (centres undefined), the IC50 in experiment [1] is 5.4 µM; in experiment [2], more than 1000 µM; in experiment [3], 13.3 µM.

Turning to `CCOC(=O)C12C(=O)OCC=C1COC2c1cccc(Cl)c1` (centres undefined), the half-maximal inhibitory concentration (IC50) in experiment [1] is more than 1000 µM; in experiment [2] it was more than 1000 µM; in experiment [3], 28.4 µM.

In the case of `CCOC(=O)C12C(=O)OCC=C1COC2c1cc(OC)cc(OC)c1` (centres undefined), the IC50 is 16 µM in experiment [1], more than 1000 µM in experiment [2] and more than 1000 µM in experiment [3].

With `CCOC(=O)C12C(=O)OCC=C1COC2c1ccc(OC)c(OC)c1` (centres undefined), the IC50 was 10 µM in experiment [1], more than 1000 µM in experiment [2] and more than 1000 µM in experiment [3].

As to `CCOC(=O)C12C(=O)OCC=C1COC2c1ccccn1` (centres undefined), the figures for the IC50 in experiment [1], in experiment [2] and in experiment [3] were 20.7 µM, more than 1000 µM and more than 1000 µM, respectively.

Consider `CCOC(=O)C12C(=O)OCC=C1COC2c1ccc([N+](=O)[O-])cc1` (centres undefined), for which the IC50 in experiment [1] was 53.4 µM; in experiment [2], more than 1000 µM; in experiment [3], 36.8 µM.

As to `CCOC(=O)C12C(=O)OCC=C1COC2c1cccs1` (centres undefined), the IC50 was 30.4 µM in experiment [1], more than 1000 µM in experiment [2] and more than 1000 µM in experiment [3].

In the case of `O=c1[nH]cc(F)c(=O)[nH]1` [FLUOROURACIL], the IC50 in experiment [1] worked out at 16.1 µM; in experiment [2], 14.1 µM; in experiment [3], 5.6 µM.

`CCOC(=O)C12C(=O)OCC=C1COC2c1ccco1` (centres undefined): the IC50 in experiment [1] was 28.3 µM; in experiment [2], more than 1000 µM; in experiment [3], more than 1000 µM.

`CCOC(=O)C12C(=O)OCC=C1COC2c1ccc(Cl)c(Cl)c1` (centres undefined): the IC50 is 72.4 µM in experiment [1], more than 1000 µM in experiment [2] and more than 1000 µM in experiment [3].

Regarding `CCOC(=O)C12C(=O)OCC=C1COC2c1ccccc1F` (centres undefined), the IC50 in experiment [1] is 22.1 µM; in experiment [2], more than 1000 µM; in experiment [3], more than 1000 µM.

On to `CCOC(=O)C12C(=O)OCC=C1COC2c1ccc(F)cc1` (centres undefined), for which the results for the IC50 in experiment [1], in experiment [2] and in experiment [3] were 22.9 µM, more than 1000 µM and more than 1000 µM, respectively.

`CCOC(=O)C12C(=O)OCC=C1COC2c1ccc(OC)cc1` (centres undefined): the figures for the IC50 in experiment [1], in experiment [2] and in experiment [3] were 18.3 µM, more than 1000 µM and 9.3 µM, respectively.

For the molecule `CCOC(=O)C12C(=O)OCC=C1COC2c1ccc(C(C)(C)C)cc1` (centres undefined), the IC50 in experiment [1] was 25.4 µM; in experiment [2], more than 1000 µM; in experiment [3], more than 1000 µM.
